Converted amounts (≈) assume the structure as drawn.
Columns and labels:
Type in all cases: functional
Moraxella catarrhalis = experiment: Antibacterial activity against Moraxella catarrhalis by CLSI M100-S17 method
Streptococcus agalactiae [1] = experiment: Antibacterial activity against Streptococcus agalactiae assessed as susceptible isolates by CLSI M100-S17 method
Procedure, shortened: (§1)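 CLSI broth microdilution on clinical isolates, using frozen in-house-prepared panels of test and comparator agents. MICs were read after 20 to 24 h incubation at 35°C in ambient air. Susceptible/intermediate categories were assigned by CLSI M100-S17 guidelines.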

Streptococcus pyogenes [2] = experiment: Antibacterial activity against Streptococcus pyogenes by CLSI M100-S17 method
Streptococcus pneumoniae [3] = experiment: Antibacterial activity against Streptococcus pneumoniae assessed as intermediate isolates by CLSI M100-S17 method; procedure, shortened: as §1
Streptococcus pyogenes [4] = experiment: Antibacterial activity against Streptococcus pyogenes assessed as susceptible isolates by CLSI M100-S17 method; procedure, shortened: as §1
Streptococcus pneumoniae [5] = experiment: Antibacterial activity against Streptococcus pneumoniae by CLSI M100-S17 method
Streptococcus agalactiae [6] = experiment: Antibacterial activity against Streptococcus agalactiae by CLSI M100-S17 method
Streptococcus pneumoniae [7] = experiment: Antibacterial activity against Streptococcus pneumoniae assessed as susceptible isolates by CLSI M100-S17 method; procedure, shortened: as §1
Streptococcus pneumoniae [8] = experiment: Antibacterial activity against Streptococcus pneumoniae assessed as resistant isolates by CLSI M100-S17 method
Procedure, shortened: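 Clinical isolates were tested by CLSI broth microdilution in frozen, in-house-prepared 96-well panels of the test agent and comparator agents. MICs were read and classed as susceptible, intermediate or resistant using CLSI M100-S17 breakpoints. The value is the share of isolates in each category.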

Staphylococcus aureus [9] = experiment: Antibacterial activity against methicillin-resistant Staphylococcus aureus assessed as resistant isolates by CLSI M100-S17 method
Enterococcus faecium [10] = experiment: Antibacterial activity against Enterococcus faecium by CLSI M100-S17 method
Enterococcus faecalis [11] = experiment: Antibacterial activity against Enterococcus faecalis assessed as susceptible isolates by CLSI M100-S17 method
Staphylococcus aureus [12] = experiment: Antibacterial activity against methicillin-resistant Staphylococcus aureus assessed as susceptible isolates by CLSI M100-S17 method
Staphylococcus aureus [13] = experiment: Antibacterial activity against methicillin-resistant Staphylococcus aureus assessed as intermediate isolates by CLSI M100-S17 method
[14] = system: Staphylococcus epidermidis; experiment: Antibacterial activity against methicillin-susceptible Staphylococcus epidermidis assessed as intermediate isolates by CLSI M100-S17 method
[15] = system: Staphylococcus epidermidis; experiment: Antibacterial activity against methicillin-resistant Staphylococcus epidermidis assessed as susceptible isolates by CLSI M100-S17 method
[16] = system: Staphylococcus epidermidis; experiment: Antibacterial activity against methicillin-resistant Staphylococcus epidermidis assessed as intermediate isolates by CLSI M100-S17 method
Staphylococcus aureus [17] = experiment: Antibacterial activity against methicillin-resistant Staphylococcus aureus by CLSI M100-S17 method
Staphylococcus aureus [18] = experiment: Antibacterial activity against methicillin-susceptible Staphylococcus aureus by CLSI M100-S17 method
[19] = system: Staphylococcus epidermidis; experiment: Antibacterial activity against methicillin-susceptible Staphylococcus epidermidis assessed as resistant isolates by CLSI M100-S17 method
Enterococcus faecalis [20] = experiment: Antibacterial activity against Enterococcus faecalis by CLSI M100-S17 method
[21] = system: Staphylococcus epidermidis; experiment: Antibacterial activity against methicillin-resistant Staphylococcus epidermidis assessed as resistant isolates by CLSI M100-S17 method
Enterococcus faecalis [22] = experiment: Antibacterial activity against Enterococcus faecalis assessed as intermediate isolates by CLSI M100-S17 method
Enterococcus faecalis [23] = experiment: Antibacterial activity against Enterococcus faecalis assessed as resistant isolates by CLSI M100-S17 method
Staphylococcus aureus [24] = experiment: Antibacterial activity against methicillin-susceptible Staphylococcus aureus assessed as resistant isolates by CLSI M100-S17 method
Staphylococcus aureus [25] = experiment: Antibacterial activity against methicillin-susceptible Staphylococcus aureus assessed as susceptible isolates by CLSI M100-S17 method
Staphylococcus aureus [26] = experiment: Antibacterial activity against methicillin-susceptible Staphylococcus aureus assessed as intermediate isolates by CLSI M100-S17 method
Enterococcus faecium [27] = experiment: Antibacterial activity against Enterococcus faecium assessed as susceptible isolates by CLSI M100-S17 method
[28] = system: Staphylococcus epidermidis; experiment: Antibacterial activity against methicillin-susceptible Staphylococcus epidermidis assessed as susceptible isolates by CLSI M100-S17 method
[29] = system: Staphylococcus epidermidis; experiment: Antibacterial activity against methicillin-susceptible Staphylococcus epidermidis by CLSI M100-S17 method
Enterococcus faecium [30] = experiment: Antibacterial activity against Enterococcus faecium assessed as intermediate isolates by CLSI M100-S17 method
[31] = system: Staphylococcus epidermidis; experiment: Antibacterial activity against methicillin-resistant Staphylococcus epidermidis by CLSI M100-S17 method
Klebsiella oxytoca [32] = experiment: Antibacterial activity against Klebsiella oxytoca assessed as intermediate isolates by CLSI M100-S17 method
Klebsiella oxytoca [33] = experiment: Antibacterial activity against Klebsiella oxytoca assessed as susceptible isolates by CLSI M100-S17 method
Enterobacter cloacae [34] = experiment: Antibacterial activity against Enterobacter cloacae assessed as resistant isolates by CLSI M100-S17 method
Pseudomonas aeruginosa [35] = experiment: Antibacterial activity against Pseudomonas aeruginosa by CLSI M100-S17 method
[36] = system: Stenotrophomonas maltophilia; experiment: Antibacterial activity against Stenotrophomonas maltophilia by CLSI M100-S17 method
Klebsiella pneumoniae [37] = experiment: Antibacterial activity against Klebsiella pneumoniae assessed as intermediate isolates by CLSI M100-S17 method
Acinetobacter baumannii [38] = experiment: Antibacterial activity against Acinetobacter baumannii assessed as intermediate isolates by CLSI M100-S17 method
Enterobacter cloacae [39] = experiment: Antibacterial activity against Enterobacter cloacae assessed as intermediate isolates by CLSI M100-S17 method
Pseudomonas aeruginosa [40] = experiment: Antibacterial activity against Pseudomonas aeruginosa assessed as susceptible isolates by CLSI M100-S17 method
Proteus mirabilis [41] = experiment: Antibacterial activity against Proteus mirabilis assessed as intermediate isolates by CLSI M100-S17 method
Proteus mirabilis [42] = experiment: Antibacterial activity against Proteus mirabilis by CLSI M100-S17 method
Enterobacter cloacae [43] = experiment: Antibacterial activity against Enterobacter cloacae by CLSI M100-S17 method
Serratia marcescens [44] = experiment: Antibacterial activity against Serratia marcescens assessed as resistant isolates by CLSI M100-S17 method
Escherichia coli [45] = experiment: Antibacterial activity against Escherichia coli assessed as susceptible isolates by CLSI M100-S17 method
Proteus mirabilis [46] = experiment: Antibacterial activity against Proteus mirabilis assessed as resistant isolates by CLSI M100-S17 method
Proteus mirabilis [47] = experiment: Antibacterial activity against Proteus mirabilis assessed as susceptible isolates by CLSI M100-S17 method
Acinetobacter baumannii [48] = experiment: Antibacterial activity against Acinetobacter baumannii assessed as susceptible isolates by CLSI M100-S17 method
Enterobacter cloacae [49] = experiment: Antibacterial activity against Enterobacter cloacae assessed as susceptible isolates by CLSI M100-S17 method
Klebsiella pneumoniae [50] = experiment: Antibacterial activity against Klebsiella pneumoniae assessed as resistant isolates by CLSI M100-S17 method
Klebsiella pneumoniae [51] = experiment: Antibacterial activity against Klebsiella pneumoniae assessed as susceptible isolates by CLSI M100-S17 method
Serratia marcescens [52] = experiment: Antibacterial activity against Serratia marcescens by CLSI M100-S17 method
Escherichia coli [53] = experiment: Antibacterial activity against Escherichia coli assessed as resistant isolates by CLSI M100-S17 method
Escherichia coli [54] = experiment: Antibacterial activity against Escherichia coli assessed as intermediate isolates by CLSI M100-S17 method
Acinetobacter baumannii [55] = experiment: Antibacterial activity against Acinetobacter baumannii by CLSI M100-S17 method
Klebsiella oxytoca [56] = experiment: Antibacterial activity against Klebsiella oxytoca assessed as resistant isolates by CLSI M100-S17 method
Serratia marcescens [57] = experiment: Antibacterial activity against Serratia marcescens assessed as intermediate isolates by CLSI M100-S17 method
Pseudomonas aeruginosa [58] = experiment: Antibacterial activity against Pseudomonas aeruginosa assessed as intermediate isolates by CLSI M100-S17 method
Pseudomonas aeruginosa [59] = experiment: Antibacterial activity against Pseudomonas aeruginosa assessed as resistant isolates by CLSI M100-S17 method
Acinetobacter baumannii [60] = experiment: Antibacterial activity against Acinetobacter baumannii assessed as resistant isolates by CLSI M100-S17 method
Escherichia coli [61] = experiment: Antibacterial activity against Escherichia coli by CLSI M100-S17 method

CC1(C)S[C@@H]2[C@H](NC(=O)Cc3ccccc3)C(=O)N2[C@H]1C(=O)O [PENICILLIN G]
MIC50 (Moraxella catarrhalis): > 8 µg/mL | MIC90 (Moraxella catarrhalis): > 8 µg/mL | Activity (Streptococcus agalactiae [1]): 100% | MIC (Streptococcus pyogenes [2]): ≤ 0.03 µg/mL | MIC50 (Streptococcus pyogenes [2]): ≤ 0.03 µg/mL | MIC90 (Streptococcus pyogenes [2]): ≤ 0.03 µg/mL | Activity (Streptococcus pneumoniae [3]): 15.7% | Activity (Streptococcus pyogenes [4]): 100% | MIC50 (Streptococcus pneumoniae [5]): 0.06 µg/mL (≈ 0.179 µM) | MIC90 (Streptococcus pneumoniae [5]): 0.25 µg/mL (≈ 0.748 µM) | MIC50 (Streptococcus agalactiae [6]): 0.06 µg/mL (≈ 0.179 µM) | MIC90 (Streptococcus agalactiae [6]): 0.25 µg/mL (≈ 0.748 µM) | Activity (Streptococcus pneumoniae [7]): 79.3% | Activity (Streptococcus pneumoniae [8]): 5%

CN[C@H](CC(C)C)C(=O)N[C@H]1C(=O)N[C@@H](CC(N)=O)C(=O)N[C@H]2C(=O)N[C@H]3C(=O)N[C@H](C(=O)N[C@H](C(=O)O)c4cc(O)cc(O)c4-c4cc3ccc4O)[C@H](O)c3ccc(c(Cl)c3)Oc3cc2cc(c3O[C@@H]2O[C@H](CO)[C@@H](O)[C@H](O)[C@H]2O[C@H]2C[C@](C)(N)[C@H](O)[C@H](C)O2)Oc2ccc(cc2Cl)[C@H]1O [VANCOMYCIN]
Activity (Staphylococcus aureus [9]): 0% | MIC50 (Enterococcus faecium [10]): 0.5 µg/mL (≈ 0.345 µM) | MIC90 (Enterococcus faecium [10]): > 32 µg/mL | Activity (Enterococcus faecalis [11]): 100% | MIC50 (Streptococcus pyogenes [2]): 0.5 µg/mL (≈ 0.345 µM) | MIC90 (Streptococcus pyogenes [2]): 0.5 µg/mL (≈ 0.345 µM) | Activity (Staphylococcus aureus [12]): 100% | Activity (Staphylococcus aureus [13]): 0% | Activity [14]: 0% | Activity [15]: 100% | Activity [16]: 0% | MIC50 (Staphylococcus aureus [17]): 1 µg/mL (≈ 0.69 µM) | MIC90 (Staphylococcus aureus [17]): 1 µg/mL (≈ 0.69 µM) | MIC50 (Staphylococcus aureus [18]): 1 µg/mL (≈ 0.69 µM) | MIC90 (Staphylococcus aureus [18]): 1 µg/mL (≈ 0.69 µM) | Activity (Streptococcus pyogenes [4]): 100% | Activity [19]: 0% | MIC50 (Enterococcus faecalis [20]): 1 µg/mL (≈ 0.69 µM) | MIC90 (Enterococcus faecalis [20]): 2 µg/mL (≈ 1.38 µM) | MIC50 (Streptococcus pneumoniae [5]): ≤ 0.25 µg/mL | MIC90 (Streptococcus pneumoniae [5]): 0.25 µg/mL (≈ 0.173 µM) | MIC50 (Streptococcus agalactiae [6]): ≤ 0.25 µg/mL | MIC90 (Streptococcus agalactiae [6]): 0.25 µg/mL (≈ 0.173 µM) | Activity (Streptococcus pneumoniae [7]): 100% | Activity [21]: 0% | Activity (Enterococcus faecalis [22]): 0% | Activity (Enterococcus faecalis [23]): 0% | Activity (Staphylococcus aureus [24]): 0% | Activity (Staphylococcus aureus [25]): 100% | Activity (Staphylococcus aureus [26]): 0% | Activity (Enterococcus faecium [27]): 87.9% | Activity [28]: 100% | MIC90 [29]: 2 µg/mL (≈ 1.38 µM) | Activity (Enterococcus faecium [30]): 0% | MIC90 [31]: 2 µg/mL (≈ 1.38 µM)

GENTAMICIN
Activity (Staphylococcus aureus [9]): 13.2% | Activity (Klebsiella oxytoca [32]): 2% | Activity (Klebsiella oxytoca [33]): 97% | Activity (Enterobacter cloacae [34]): 3.6% | MIC50 (Pseudomonas aeruginosa [35]): 4 µg/mL | MIC90 (Pseudomonas aeruginosa [35]): > 32 µg/mL | MIC50 [36]: 32 µg/mL | MIC90 [36]: > 32 µg/mL | Activity (Klebsiella pneumoniae [37]): 0.4% | Activity (Acinetobacter baumannii [38]): 0% | Activity (Enterobacter cloacae [39]): 0% | Activity (Pseudomonas aeruginosa [40]): 60.1% | Activity (Proteus mirabilis [41]): 0.8% | MIC50 (Proteus mirabilis [42]): 1 µg/mL | MIC90 (Proteus mirabilis [42]): 2 µg/mL | Activity (Staphylococcus aureus [12]): 86.8% | MIC90 (Enterobacter cloacae [43]): 1 µg/mL | Activity (Staphylococcus aureus [13]): 0% | Activity [14]: 10.2% | Activity (Serratia marcescens [44]): 4.7% | Activity (Escherichia coli [45]): 88.9% | Activity (Proteus mirabilis [46]): 3.4% | Activity (Proteus mirabilis [47]): 95.8% | Activity [15]: 30% | Activity (Acinetobacter baumannii [48]): 92% | Activity (Enterobacter cloacae [49]): 96.4% | Activity (Klebsiella pneumoniae [50]): 2.9% | Activity [16]: 15% | MIC90 (Staphylococcus aureus [17]): > 32 µg/mL | Activity (Klebsiella pneumoniae [51]): 96.7% | MIC90 (Staphylococcus aureus [18]): 1 µg/mL | MIC90 (Serratia marcescens [52]): 1 µg/mL | Activity (Escherichia coli [53]): 10.6% | Activity [19]: 31.5% | Activity (Escherichia coli [54]): 0.5% | MIC90 (Acinetobacter baumannii [55]): 1 µg/mL | Activity (Klebsiella oxytoca [56]): 1% | Activity [21]: 55% | Activity (Serratia marcescens [57]): 3.7% | Activity (Staphylococcus aureus [24]): 3.2% | Activity (Staphylococcus aureus [25]): 96.7% | Activity (Pseudomonas aeruginosa [58]): 19% | Activity (Staphylococcus aureus [26]): 0.1% | Activity (Pseudomonas aeruginosa [59]): 20.9% | Activity [28]: 58.3% | Activity (Acinetobacter baumannii [60]): 8% | MIC90 [29]: > 32 µg/mL | MIC90 (Escherichia coli [61]): 16 µg/mL | MIC50 [31]: 16 µg/mL | MIC90 [31]: > 32 µg/mL
